Laboratory results reported in ChEMBL document CHEMBL1145014, “8-Aza-immucillins as transition-state analogue inhibitors of purine nucleoside phosphorylase and nucleoside hydrolases” (J Med Chem, 2003).

Legend:
[1] = biological target: T1, Purine nucleoside phosphorylase (Bos taurus, UniProt P55859); assay: Inhibitory activity of compound against bovine purine nucleoside phosphorylase (PNP)
T1 sequence (P55859 whole entry): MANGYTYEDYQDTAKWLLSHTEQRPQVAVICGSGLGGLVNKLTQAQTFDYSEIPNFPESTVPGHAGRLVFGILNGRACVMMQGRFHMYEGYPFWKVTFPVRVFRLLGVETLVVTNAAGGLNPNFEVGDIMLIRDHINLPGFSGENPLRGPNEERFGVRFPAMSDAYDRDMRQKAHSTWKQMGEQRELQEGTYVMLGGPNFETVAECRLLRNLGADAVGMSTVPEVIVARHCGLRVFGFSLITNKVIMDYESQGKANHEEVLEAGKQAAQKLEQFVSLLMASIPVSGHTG

[2] = biological target: T2, Purine nucleoside phosphorylase (Homo sapiens, UniProt P00491); assay: Inhibitory activity of compound against human purine nucleoside phosphorylase (PNP)
T2 sequence (P00491 whole entry): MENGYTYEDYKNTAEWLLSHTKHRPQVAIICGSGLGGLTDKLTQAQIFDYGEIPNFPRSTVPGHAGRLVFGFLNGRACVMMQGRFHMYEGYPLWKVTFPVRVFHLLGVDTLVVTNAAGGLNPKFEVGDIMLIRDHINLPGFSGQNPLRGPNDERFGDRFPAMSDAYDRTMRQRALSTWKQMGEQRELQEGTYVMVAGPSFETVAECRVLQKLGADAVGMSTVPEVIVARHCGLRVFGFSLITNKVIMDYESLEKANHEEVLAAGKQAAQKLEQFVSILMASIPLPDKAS

[3] = biological target: T3, Purine nucleoside phosphorylase (Homo sapiens) (UniProt P00491)
T3 sequence (whole entry): T2 sequence (P00491 whole entry)

[4] = biological target: T4, Purine nucleoside phosphorylase (Bos taurus) (UniProt P55859)
T4 sequence (whole entry): T1 sequence (P55859 whole entry)

[5] = Inhibitory activity of compound against […] inosine-adenosine-guanosine nucleoside hydrolase (IAG-NH) from Trypanosoma brucei
Summary of the method: (§1)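 Values are inhibition constants (Ki) against the nucleoside hydrolases: nonspecific inosine-uridine NH from *Crithidia fasciculata* and purine-specific inosine-adenosine-guanosine NH from *Trypanosoma brucei brucei*.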

[6] = Inhibitory activity of compound against inosine-uridine nucleoside hydrolase (IU-NH) from crithidia fasciculata; summary of the method: as §1

SMILES | Ki [1] | Ki [2] | K6 [3] | K6 [4] | Ki [5] | Ki [6]
Nc1nc2c([C@@H]3N[C@H](CO)[C@@H](O)[C@H]3O)c[nH]c2c(=O)[nH]1 | 0.03 nM | 0.029 nM | 0.0015 s⁻¹ | 0.00019 s⁻¹ |  | 
OC[C@H]1N[C@@H](c2n[nH]c3c(O)ncnc23)[C@H](O)[C@@H]1O | 0.042 nM | 0.104 nM | 0.013 s⁻¹ | 0.021 s⁻¹ | 13900 nM | 1600 nM
Nc1ncnc2c(C3N[C@H](CO)[C@H](O)[C@@H]3O)n[nH]c12 (stereo partly specified) |  |  |  |  | 14000 nM | 150 nM
NC(=O)c1[nH]nc(C2N[C@H](CO)[C@H](O)[C@@H]2O)c1N (stereo partly specified) | 0.06 nM | 0.096 nM |  | 0.019 s⁻¹ | 3700 nM | 4800 nM
O=c1[nH]cnc2c([C@@H]3N[C@H](CO)[C@@H](O)[C@H]3O)c[nH]c12 [FORODESINE] | 0.023 nM |  | 0.0015 s⁻¹ | 4e-05 s⁻¹ | 24 nM | 42 nM
Nc1[nH]cnc2c(C3N[C@H](CO)[C@H](O)[C@@H]3O)cnc1-2 (stereo partly specified) |  |  |  |  | 0.9 nM | 7.2 nM
NC(=O)c1[nH]cc(C2N[C@H](CO)[C@H](O)[C@@H]2O)c1N (stereo partly specified) |  |  |  |  | 23 nM | 3 nM
